{"data": "Experimental data of several laboratories", "target": "Serine/threonine-protein kinase Nek10 (NEK10, Homo sapiens, UniProt Q6ZWH5)", "Sequence (Q6ZWH5 1-1172, as in one of the studies)": "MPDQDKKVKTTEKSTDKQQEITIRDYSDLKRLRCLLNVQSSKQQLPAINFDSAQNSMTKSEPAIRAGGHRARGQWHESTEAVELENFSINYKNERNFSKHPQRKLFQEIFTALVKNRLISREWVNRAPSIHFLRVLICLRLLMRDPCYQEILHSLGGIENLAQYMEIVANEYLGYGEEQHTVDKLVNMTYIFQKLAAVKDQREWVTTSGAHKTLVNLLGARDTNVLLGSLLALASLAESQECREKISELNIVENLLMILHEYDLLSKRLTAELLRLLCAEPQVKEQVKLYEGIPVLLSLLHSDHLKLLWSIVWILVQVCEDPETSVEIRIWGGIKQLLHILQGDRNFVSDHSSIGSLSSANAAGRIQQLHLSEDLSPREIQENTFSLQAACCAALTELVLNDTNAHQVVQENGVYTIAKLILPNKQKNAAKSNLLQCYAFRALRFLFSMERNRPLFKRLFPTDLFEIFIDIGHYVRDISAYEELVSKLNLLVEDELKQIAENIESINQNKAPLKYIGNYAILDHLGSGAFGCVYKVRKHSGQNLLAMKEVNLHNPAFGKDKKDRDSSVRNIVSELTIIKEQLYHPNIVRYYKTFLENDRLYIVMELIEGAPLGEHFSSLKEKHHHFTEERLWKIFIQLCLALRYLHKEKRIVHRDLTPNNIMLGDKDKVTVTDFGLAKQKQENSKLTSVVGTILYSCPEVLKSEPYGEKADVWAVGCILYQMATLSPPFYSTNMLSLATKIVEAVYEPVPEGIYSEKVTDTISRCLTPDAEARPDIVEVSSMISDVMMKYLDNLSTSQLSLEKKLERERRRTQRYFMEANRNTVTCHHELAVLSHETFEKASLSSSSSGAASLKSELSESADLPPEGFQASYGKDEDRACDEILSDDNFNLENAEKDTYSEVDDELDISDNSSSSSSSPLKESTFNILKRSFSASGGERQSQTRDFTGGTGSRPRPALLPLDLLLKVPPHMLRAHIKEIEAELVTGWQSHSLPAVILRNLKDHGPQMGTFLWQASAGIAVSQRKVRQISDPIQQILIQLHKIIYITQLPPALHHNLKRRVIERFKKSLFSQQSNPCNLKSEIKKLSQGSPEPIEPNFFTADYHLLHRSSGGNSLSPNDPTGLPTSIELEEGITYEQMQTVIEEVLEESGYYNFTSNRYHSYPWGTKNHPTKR", "note": "Each line is one published result; the experiments were not run side by side."}
{"SMILES": "COc1cnc(Nc2cccc(S(N)(=O)=O)c2)nc1N1CCN(c2ccccc2)C(=O)C1", "test": "binding, competition with immobilised ligand", "conditions": "1 µM", "remaining binding": "90%"}
{"SMILES": "O=C(c1ccc(Nc2ncc(Cl)c(-c3ccc(Cl)s3)n2)cc1)N1CCC(N2CCCC2)CC1", "test": "binding, competition with immobilised ligand", "conditions": "1 µM", "remaining binding": "30%"}
{"SMILES": "COc1cc(-c2cn(C3CCc4ccccc4N(CC(F)(F)F)C3=O)nn2)ccc1-n1ccc(C)n1 (centres unmarked)", "test": "cell-free assay, competition with immobilised ligand", "conditions": "1 µM", "remaining binding": "81%"}
{"SMILES": "CN(C)c1nccc(-c2cnn3ncccc23)n1", "test": "binding", "conditions": "1 µM", "remaining binding": "100%"}
{"SMILES": "O=C(Nc1cccnn1)N1CCC(=Cc2cccc(Oc3ccc(C(F)(F)F)cn3)c2)CC1", "test": "cell-free assay, competition with immobilised ligand", "conditions": "1 µM", "remaining binding": "100%"}
{"SMILES": "C[C@@H](c1ccc(-n2cnc3c(N)ncnc32)cc1)N1CCc2nn(C)c(Cc3ccccc3)c2C1=O", "test": "binding, competition with immobilised ligand", "conditions": "0.1 µM", "remaining binding": "80%"}
{"SMILES": "O=C(NCCCN1CCOCC1)c1ccc(Nc2ncc(Cl)c(-c3ccc(Cl)s3)n2)cc1", "test": "binding, competition with immobilised ligand", "conditions": "1 µM", "remaining binding": "48%"}
{"SMILES": "c1cncc(-c2cccc(Nc3nccc(NC4CCCCC4)n3)c2)c1", "test": "binding, competition with immobilised ligand", "conditions": "10 µM", "remaining binding": "1.6%"}
{"SMILES": "CNC(=O)[C@@H]1CC[C@@H](n2c(-c3ccc4cnccc4c3)nc3ccc(C(=O)NCc4cccc(C(N)=O)c4)cc32)C1", "test": "binding, competition with immobilised ligand", "conditions": "1 µM", "remaining binding": "92%"}
{"SMILES": "CN(CCCC(F)(F)F)c1nccc(-c2cnn3ncccc23)n1", "test": "binding", "conditions": "1 µM", "remaining binding": "90%"}
{"SMILES": "Cc1cnc(Nc2ccc(C(=O)N3CCC(N4CCCC4)CC3)cc2)nc1-c1cc2ccccc2s1", "test": "binding, competition with immobilised ligand", "conditions": "1 µM", "remaining binding": "71%"}
{"SMILES": "CN(C)c1ncnc(-c2ccc3nc(Nc4cc(CN5CCN(C(=O)CC(F)(F)F)CC5)ccn4)[nH]c3c2)c1Cl", "test": "cell-free assay, competition with immobilised ligand", "conditions": "1 µM", "remaining binding": "72%"}
{"SMILES": "O=C(Nc1c[nH]nc1C(=O)NC1CCNCC1)c1cc(F)cc(F)c1", "test": "binding, competition with immobilised ligand", "conditions": "1 µM", "remaining binding": "100%"}
{"SMILES": "C[C@@H](c1cccc(C#N)c1)n1cc(Cl)cc(C(N)=O)c1=N", "test": "cell-free assay, competition with immobilised ligand", "conditions": "1 µM", "remaining binding": "91%"}
{"SMILES": "CN(c1nccc(-c2cnn3ncccc23)n1)C1CC1", "test": "binding", "conditions": "1 µM", "remaining binding": "100%"}
{"SMILES": "CCOCCn1cc(C(=O)Nc2ccc(-n3nc(-c4cccnc4)cc3C(F)(F)F)cn2)ccc1=O", "test": "cell-free assay, competition with immobilised ligand", "conditions": "1 µM", "remaining binding": "94%"}
{"SMILES": "CN(C)c1nccc(-c2cnc3ncccn23)n1", "test": "binding", "conditions": "1 µM", "remaining binding": "59%"}
